Assay results: ChEMBL document CHEMBL5046273, “Development of a Novel, Small-Molecule Brain-Penetrant Histone Deacetylase Inhibitor That Enhances Spatial Memory Formation in Mice” (J Med Chem, 2022)
Active and inactive are the calls of the source. The rule behind the calls is not given here.

How the values were obtained:
[1] = target: Histone deacetylase 1 (Homo sapiens, UniProt Q13547); assay: Inhibition of HDAC1 in human DU-145 cells assessed as increase in histone H3 acetylation after 24 hrs by immunofluorescence microscopy; format: cell-based
Chain of Histone deacetylase 1 (Q13547 whole entry): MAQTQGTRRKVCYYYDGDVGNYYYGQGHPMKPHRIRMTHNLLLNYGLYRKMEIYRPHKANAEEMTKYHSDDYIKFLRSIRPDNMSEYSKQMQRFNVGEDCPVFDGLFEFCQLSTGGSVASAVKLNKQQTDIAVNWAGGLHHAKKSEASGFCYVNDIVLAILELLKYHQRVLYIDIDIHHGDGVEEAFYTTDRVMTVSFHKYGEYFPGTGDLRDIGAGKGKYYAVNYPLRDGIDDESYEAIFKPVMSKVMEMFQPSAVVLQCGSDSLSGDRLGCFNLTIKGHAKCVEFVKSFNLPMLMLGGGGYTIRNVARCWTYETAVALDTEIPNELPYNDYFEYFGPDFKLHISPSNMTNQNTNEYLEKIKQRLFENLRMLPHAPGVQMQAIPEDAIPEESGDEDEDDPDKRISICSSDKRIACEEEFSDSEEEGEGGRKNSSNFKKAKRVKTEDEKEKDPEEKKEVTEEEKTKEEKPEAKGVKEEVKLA

[2] = Toxicity in ip dosed BALB/c mouse assessed as maximum tolerated dose measured after 2 weeks; format: organism-based; conditions: BALB/c, in vivo
In short: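 Healthy BALB/c mice, compound in 20% DMSO/saline, single i.p. dose. One mouse each at 200, 100 and 50 mg/kg, then 25, 12.5 and 6.25 mg/kg if needed, repeated until a tolerated dose was found. Last test repeated once. Mice weighed daily for 8 days; euthanized at >20% weight loss or overt toxicity. Morbidity/mortality followed over 2 weeks; triplicate experiments.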

[3] = target: Histone deacetylase (Homo sapiens) (UniProt Q13547+O15379+Q9UBN7+Q92769+Q9UQL6+Q8WUI4+Q9BY41+Q96DB2+P56524+Q9UKV0+Q969S8); conditions: DU-145, dose 10.0 nM, time 24.0 hrs
[4] = tested on: DU-145; assay: Cytotoxicity against human DU-145 cells assessed as reduction in cell viability at 5 to 10 nM incubated for 48 hrs by MTT assay; format: functional, cell-based; conditions: dose 5-10 nM
In short: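 DU145 cells in DMEM with 10% FBS were seeded at 14 000 cells/well and allowed to adhere for 24 h. Test agents were diluted from 10 mM DMSO stocks (100, 50, 25 µM; 10, 5, 1.25 nM) and applied in triplicate for 48 h at 37 °C, 5% CO2, with DMSO as vehicle. Read-out was 250 µg/mL MTT for 4 h, DMSO solubilization, and A570 with 690 nm reference. Values normalized to DMSO.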

## C/C=C1\NC(=O)[C@H]2CSSCC/C=C/[C@H](CC(=O)N[C@H](C(C)C)C(=O)N2)OC(=O)[C@H](C(C)C)NC1=O [ROMIDEPSIN]
[1]
  IC50: 1.4 nM
[2]
  MTD at 336 h: > 200 mg/kg
[3]
  inhibition: Active
[4]
  Activity: Active
